Published values gathered from unrelated publications.
Cell line: MV4-11
Observed: cell growth or viability

CC(C)Nc1ccnc(Nc2cccc(-c3ccccn3)c2)n1 — EC50 (ATP luminescence; 72 h): 4820 nM
C#CCN(C)Cc1ccccc1 — EC50 (resazurin; 96 h): > 2000 nM
Cn1cc(-c2cc(N3CCCCS3(=O)=O)ccc2Oc2ccc(F)cc2F)c2c(F)c[nH]c2c1=O — GI50 (CCK-8; 72 h): 3.5 nM
Nc1ncc(-c2cnn(C3CCNCC3)c2)cc1-c1nnc(CC2CC2)o1 — IC50 (trypan blue; 72 h): 157 nM
CC[C@@H](C)[C@H](N)C(=O)N1Cc2ccccc2C1 — IC50 (ATP luminescence; 24 h): 1150 nM
COc1cc(Nc2nccc(-c3cnn4nc(OC)ccc34)n2)cc(C(F)(F)F)c1 — IC50 (ATP luminescence): 48 nM
c1cc(Nc2nccc(NC3CCCCC3)n2)cc(-n2ccnc2)c1 — EC50 (ATP luminescence; 72 h): 58 nM
O=C(O)c1ccc(CN2CCC(CN[C@@H]3C[C@H]3c3ccccc3)CC2)cc1 — EC50 (resazurin; 96 h): 39.6 nM
c1cc(Nc2nccc(NC3CCCCC3)n2)cc(-c2ncco2)c1 — EC50 (ATP luminescence; 72 h): 511 nM
Cc1ccc(NC(=O)NCc2ccc3c(c2)CN(C2CCC(=O)NC2=O)C3=O)cc1Cl (stereo not shown) — EC50 (ATP luminescence): 0.026 nM
N[C@H]1CC[C@H](N[C@@H]2C[C@H]2c2ccccc2)CC1 — EC50 (resazurin; 96 h): 0.1 nM
CC(C)[C@H](N)C(=O)N1CCC[C@H]1B(O)O — IC50 (ATP luminescence; 5 days): 130 nM
c1cncc(Nc2nccc(NC3CCCCC3)n2)c1 — EC50 (ATP luminescence; 72 h): > 7000 nM
CN1CCN(C(=O)[C@H](CCCN[C@@H]2C[C@H]2c2ccc(F)cc2)NC(=O)c2ccc(-n3ccnn3)cc2)CC1 — EC50 (resazurin; 96 h): 4.2 nM
Cc1ncsc1-c1ccc(CNC(=O)[C@@H]2C[C@H](O)CN2C(=O)[C@@H](NC(=O)C2(F)CC2)C(C)(C)C)c(OCCc2ccc(CN3CCN(c4cc(-c5ccccc5O)nnc4N)CC3)cc2)c1 — IC50 (ATP luminescence; 7 days): 1700 nM
CC(C)Nc1ccnc(Nc2ccc(-c3ccccc3)cc2)n1 — EC50 (ATP luminescence; 72 h): 11900 nM
